Data published in ChEMBL document CHEMBL3576780, “Effects of resveratrol on benign prostatic hyperplasia by the regulation of inflammatory and apoptotic proteins” (2015).
Active and inactive are the calls of the source.

Tests used:
Assay type in all cases: functional, organism-based
Rattus norvegicus [1] = test: Reduction in proliferating cell nuclear antigen expression in prostate tissue in BPH-induced Sprague-Dawley rat model at 5 mg/kg, po daily for 4 weeks by Western blot analysis
Rattus norvegicus [2] = test: Reduction in prostate weight in BPH-induced Sprague-Dawley rat model at 5 mg/kg, po daily for 4 weeks in presence testosterone propionate of 10 mg/kg, intramuscular injection for 4 weeks; conditions: Prostate gland
Rattus norvegicus [3] = test: Reduction in 5alpha-reductase mRNA level in prostate tissue in BPH-induced Sprague-Dawley rat model at 1 mg/kg, ip daily for 4 weeks by quantitative real-time PCR analysis; conditions: Prostate gland
Procedure, shortened: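 Prostate tissue 5α-reductase 2 mRNA quantified by real-time PCR in male Sprague-Dawley rats given testosterone propionate 10 mg/kg im daily for 4 weeks plus daily treatment; mean ± SEM, n = 6 rats/group.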

Rattus norvegicus [4] = test: Reduction in prostate weight in BPH-induced Sprague-Dawley rat model at 1 mg/kg, ip daily for 4 weeks in presence testosterone propionate of 10 mg/kg, intramuscular injection for 4 weeks; conditions: Prostate gland
Rattus norvegicus [5] = test: Increase in Bax expression in prostate tissue in BPH-induced Sprague-Dawley rat model at 1 mg/kg, ip daily for 4 weeks by Western blot analysis; conditions: Prostate gland
Procedure, shortened: (§1)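 Prostate homogenized in lysis buffer, 30 μg protein run on SDS-PAGE, PVDF blot, antibody probing, ECL detection, β-actin internal control, densitometry. Mean ± SEM, n = 6 rats/group; one-way ANOVA with Dunnett's test.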

Rattus norvegicus [6] = test: Reduction in iNOS expression in prostate tissue in BPH-induced Sprague-Dawley rat model at 1 mg/kg, ip daily for 4 weeks by Western blot analysis; conditions: Prostate gland
Rattus norvegicus [7] = test: Reduction in prostate cell proliferation and gland development in BPH-induced Sprague-Dawley rat model at 1 mg/kg, ip daily for 4 weeks by Hematoxylin and eosin staining based microscopy
Procedure, shortened: (§2)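 Prostates fixed in 4% buffered formalin, paraffin embedded, cut at 4 μm, stained with H&E and imaged at original magnification 40×. Epithelial thickness measured by pathologists. Rats received testosterone propionate 10 mg/kg im daily for 4 weeks with daily treatment; n = 6 per group.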

Rattus norvegicus [8] = test: Reduction in Bcl-xL expression in prostate tissue in BPH-induced Sprague-Dawley rat model at 1 mg/kg, ip daily for 4 weeks by Western blot analysis; conditions: Prostate gland; procedure, shortened: as §1
Rattus norvegicus [9] = test: Reduction in procaspase 3 expression in prostate tissue in BPH-induced Sprague-Dawley rat model at 1 mg/kg, ip daily for 4 weeks by Western blot analysis; conditions: Prostate gland; procedure, shortened: as §1
Rattus norvegicus [10] = test: Reduction in PARP1 expression in prostate tissue in BPH-induced Sprague-Dawley rat model at 1 mg/kg, ip daily for 4 weeks by Western blot analysis; conditions: Prostate gland; procedure, shortened: as §1
Rattus norvegicus [11] = test: Reduction in COX2 expression in prostate tissue in BPH-induced Sprague-Dawley rat model at 1 mg/kg, ip daily for 4 weeks by Western blot analysis; conditions: Prostate gland; procedure, shortened: as §1
Rattus norvegicus [12] = test: Reduction in Bcl2 expression in prostate tissue in BPH-induced Sprague-Dawley rat model at 1 mg/kg, ip daily for 4 weeks by Western blot analysis; conditions: Prostate gland
Rattus norvegicus [13] = test: Reduction in Bcl2 to Bax ratio in prostate tissue in BPH-induced Sprague-Dawley rat model at 1 mg/kg, ip daily for 4 weeks by Western blot analysis; conditions: Prostate gland
Procedure, shortened: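 Male Sprague-Dawley rats, BPH induced by daily im testosterone propionate 10 mg/kg for 4 weeks with daily dosing. Prostate lysate (30 μg protein) Western blotted; Bax and Bcl-2 band densities normalized to β-actin and expressed as Bax/Bcl-2 ratio. Mean ± SEM, n = 6 rats/group.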

Rattus norvegicus [14] = test: Reduction in thickness of epithelium tissue in prostate tissue in BPH-induced Sprague-Dawley rat model at 1 mg/kg, ip daily for 4 weeks by Hematoxylin and eosin staining based microscopy; conditions: Prostate gland; procedure, shortened: as §2
Rattus norvegicus [15] = test: Reduction in proliferating cell nuclear antigen in prostate tissue expression in BPH-induced Sprague-Dawley rat model at 1 mg/kg, ip daily for 4 weeks by Western blot analysis; procedure, shortened: as §1

Measured: inhibition

CC(C)(C)NC(=O)[C@H]1CC[C@H]2[C@@H]3CC[C@H]4NC(=O)C=C[C@]4(C)[C@H]3CC[C@]12C
active: Rattus norvegicus [1] | Rattus norvegicus [2]

Oc1ccc(/C=C/c2cc(O)cc(O)c2)cc1
not listed: Rattus norvegicus [1] | Rattus norvegicus [2]
active: all other assays above
